What was measured:
[1] = target: Integrin alpha-IIb/beta-3 (Homo sapiens, UniProt P05106+P08514); experiment: Displacement of biotinylated fibrinogen from human glycoprotein 2b/3a receptor after 2 hrs by chemiluminescence assay; format: protein-complex assay
Outline: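 Solid-phase competitive binding: purified human GPIIb/IIIa coated overnight at 4 °C in Tris buffer pH 7.4 with 1 mM Ca2+, Mg2+, Mn2+; blocked with 1% BSA. Serially diluted inhibitor plus biotinylated human fibrinogen, 2 h rt; peroxidase anti-biotin antibody 1 h, chemiluminescent read.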

[2] = target: Trypsin (Homo sapiens, UniProt P07477+P07478+P35030); experiment: Inhibition of trypsin (unknown origin) using S-2222 as substrate incubated for 15 mins prior to substrate addition measured every 10 secs by spectrophotometric analysis; format: protein assay
Outline: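 Trypsin at 0.5 nkat/mL final with S-2222 at 50 and 100 µM final. Inhibitor 0.5–100 µM, diluted from 10 mM DMSO stocks, preincubated 15 min at 25 °C with enzyme in HBSA buffer before substrate; absorbance at 405 nm every 10 s. Triplicate at three inhibitor and two substrate levels; Ki from initial rates (Cheng–Prusoff), averaged.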

[3] = target: Prothrombin (Homo sapiens, UniProt P00734); experiment: Inhibition of thrombin (unknown origin) using S-2238 as substrate incubated for 15 mins prior to substrate addition measured every 10 secs by spectrophotometric analysis
[4] = target: Coagulation factor X (Homo sapiens, UniProt P00742); experiment: Inhibition of F10a (unknown origin) using S-2222 as substrate incubated for 15 mins prior to substrate addition measured every 10 secs by spectrophotometric analysis
Sequence of Coagulation factor X (P00742 41-179 limits assumed): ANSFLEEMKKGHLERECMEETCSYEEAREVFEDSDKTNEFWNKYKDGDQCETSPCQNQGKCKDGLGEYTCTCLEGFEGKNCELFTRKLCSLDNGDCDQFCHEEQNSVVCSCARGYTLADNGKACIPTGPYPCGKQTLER
Sequence of Coagulation factor X (P00742 235-488 limits assumed): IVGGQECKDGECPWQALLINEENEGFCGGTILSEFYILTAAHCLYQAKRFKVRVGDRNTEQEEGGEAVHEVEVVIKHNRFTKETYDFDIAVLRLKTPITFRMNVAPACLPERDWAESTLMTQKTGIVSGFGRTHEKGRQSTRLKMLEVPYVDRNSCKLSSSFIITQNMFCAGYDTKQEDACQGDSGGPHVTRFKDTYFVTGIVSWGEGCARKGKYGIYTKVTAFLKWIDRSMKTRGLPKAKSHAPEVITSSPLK
Outline: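 Inhibitor 0.5–100 µM (from 10 mM DMSO stocks) preincubated with enzyme in HBSA buffer 15 min, 25 °C; A405 read every 10 s. Triplicate, three inhibitor × two substrate concentrations; Ki from initial linear rates via Cheng–Prusoff, averaged.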

Sequence of Integrin alpha-IIb/beta-3 (P05106 27-788 limits assumed): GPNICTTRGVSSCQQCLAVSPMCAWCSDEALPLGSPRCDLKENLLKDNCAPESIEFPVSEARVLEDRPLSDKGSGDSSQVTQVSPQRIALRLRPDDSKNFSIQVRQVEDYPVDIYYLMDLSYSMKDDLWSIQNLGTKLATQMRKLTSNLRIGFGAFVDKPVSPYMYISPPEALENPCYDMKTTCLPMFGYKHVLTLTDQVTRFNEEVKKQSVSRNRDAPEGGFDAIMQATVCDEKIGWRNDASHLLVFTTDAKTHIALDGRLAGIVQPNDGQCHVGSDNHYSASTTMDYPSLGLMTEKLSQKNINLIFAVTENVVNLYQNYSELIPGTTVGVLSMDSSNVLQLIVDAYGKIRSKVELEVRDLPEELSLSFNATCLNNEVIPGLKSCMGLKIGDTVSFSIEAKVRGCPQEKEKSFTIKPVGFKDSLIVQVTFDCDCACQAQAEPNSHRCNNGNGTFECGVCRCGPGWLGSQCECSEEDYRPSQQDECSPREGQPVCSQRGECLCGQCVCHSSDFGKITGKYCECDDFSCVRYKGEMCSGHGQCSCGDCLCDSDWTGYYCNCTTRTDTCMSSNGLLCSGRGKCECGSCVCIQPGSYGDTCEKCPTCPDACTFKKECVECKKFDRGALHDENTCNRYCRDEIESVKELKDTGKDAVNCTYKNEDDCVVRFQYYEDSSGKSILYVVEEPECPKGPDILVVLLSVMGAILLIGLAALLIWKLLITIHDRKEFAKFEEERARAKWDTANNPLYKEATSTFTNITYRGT
Sequence of Integrin alpha-IIb/beta-3 (P08514 32-887 limits assumed): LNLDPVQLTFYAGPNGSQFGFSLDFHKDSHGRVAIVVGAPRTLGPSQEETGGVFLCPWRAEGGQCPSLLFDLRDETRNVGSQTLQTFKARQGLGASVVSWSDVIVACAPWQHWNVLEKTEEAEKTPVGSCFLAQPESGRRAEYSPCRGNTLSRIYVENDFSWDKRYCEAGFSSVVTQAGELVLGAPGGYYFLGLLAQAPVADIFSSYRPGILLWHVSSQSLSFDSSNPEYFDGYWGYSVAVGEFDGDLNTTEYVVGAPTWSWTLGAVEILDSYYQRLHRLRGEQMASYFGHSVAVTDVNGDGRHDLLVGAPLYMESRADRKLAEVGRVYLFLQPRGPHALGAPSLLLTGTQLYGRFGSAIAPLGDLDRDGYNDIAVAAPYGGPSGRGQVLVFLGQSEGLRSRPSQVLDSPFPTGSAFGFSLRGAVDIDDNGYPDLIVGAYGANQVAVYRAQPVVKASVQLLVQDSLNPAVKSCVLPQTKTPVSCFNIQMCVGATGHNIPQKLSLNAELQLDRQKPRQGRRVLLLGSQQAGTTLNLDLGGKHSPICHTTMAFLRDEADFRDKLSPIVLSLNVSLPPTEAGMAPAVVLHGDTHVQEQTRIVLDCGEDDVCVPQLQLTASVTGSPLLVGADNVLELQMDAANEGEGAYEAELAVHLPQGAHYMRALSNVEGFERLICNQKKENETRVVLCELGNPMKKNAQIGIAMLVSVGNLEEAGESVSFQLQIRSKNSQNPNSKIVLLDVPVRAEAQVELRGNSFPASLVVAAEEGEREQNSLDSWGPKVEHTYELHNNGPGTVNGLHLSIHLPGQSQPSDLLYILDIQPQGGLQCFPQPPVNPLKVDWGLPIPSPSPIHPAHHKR
Sequence of Integrin alpha-IIb/beta-3 (P08514 891-1039 limits assumed): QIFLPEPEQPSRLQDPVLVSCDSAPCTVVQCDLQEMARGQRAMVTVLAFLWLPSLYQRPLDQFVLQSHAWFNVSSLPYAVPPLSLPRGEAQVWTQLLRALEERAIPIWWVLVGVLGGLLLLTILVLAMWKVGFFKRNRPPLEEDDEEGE

## O=C(O)C1CCN(c2ccc(N3C[C@H](CNCc4ccc(-c5noc(=O)[nH]5)cc4)OC3=O)cc2)CC1
[1]
  IC50: 0.89 µM
[2]
  Ki: > 100 µM
[3]
  Ki: > 100 µM
[4]
  Ki: > 100 µM

## O=C(O)C1CCN(c2ccc(N3C[C@@H](CNCc4ccc(-c5noc(=O)[nH]5)cc4)OC3=O)cc2)CC1
[1]
  IC50: 0.26 µM
[2]
  Ki: > 100 µM
[3]
  Ki: > 100 µM
[4]
  Ki: 94.8 µM

## CC(=O)O.CCOC(=O)C1CCN(c2ccc(N3C[C@H](CNC(=O)c4ccc(C(=N)N)cc4)OC3=O)cc2)CC1
[1]
  IC50: 14 µM
[2]
  Ki: 5.65 µM
[3]
  Ki: > 100 µM
[4]
  Ki: > 100 µM

## CC(=O)O.CCOC(=O)C1CCN(c2ccc(N3C[C@@H](CNC(=O)c4ccc(C(=N)N)cc4)OC3=O)cc2)CC1
[1]
  IC50: 96 µM
[2]
  Ki: 3.06 µM
[3]
  Ki: > 100 µM
[4]
  Ki: > 100 µM

## CC(=O)O.CCOC(=O)C1CCN(c2ccc(N3C[C@H](CNCc4ccc(C(=N)N)cc4)OC3=O)cc2)CC1
[1]
  IC50: 55 µM
[2]
  Ki: 2.17 µM
[3]
  Ki: > 100 µM
[4]
  Ki: 34.3 µM

## CC(=O)O.CCOC(=O)C1CCN(c2ccc(N3C[C@@H](CNCc4ccc(C(=N)N)cc4)OC3=O)cc2)CC1
[1]
  IC50: 35 µM
[2]
  Ki: 6.59 µM
[3]
  Ki: > 100 µM
[4]
  Ki: 25.6 µM

## CC(=O)O.N=C(N)c1ccc(C(=O)NC[C@H]2CN(c3ccc(N4CCC(C(=O)O)CC4)cc3)C(=O)O2)cc1
[1]
  IC50: 12 µM
[2]
  Ki: 8.95 µM
[3]
  Ki: > 100 µM
[4]
  Ki: 43 µM

## CC(=O)O.N=C(N)c1ccc(C(=O)NC[C@@H]2CN(c3ccc(N4CCC(C(=O)O)CC4)cc3)C(=O)O2)cc1
[1]
  IC50: 4.7 µM
[2]
  Ki: 3.79 µM
[3]
  Ki: > 100 µM
[4]
  Ki: 62.9 µM

## CC(=O)O.N=C(N)c1ccc(CNC[C@H]2CN(c3ccc(N4CCC(C(=O)O)CC4)cc3)C(=O)O2)cc1
[1]
  IC50: 2.2 µM
[2]
  Ki: 17.8 µM
[3]
  Ki: 53 µM
[4]
  Ki: 54.1 µM

## CCOC(=O)C1CCN(c2ccc(N3C[C@H](CNC(=O)c4ccc(Cl)c(N)c4)OC3=O)cc2)CC1
[1]
  IC50: > 300 µM
[2]
  Ki: > 100 µM
[3]
  Ki: > 100 µM
[4]
  Ki: 10.8 µM

## CCOC(=O)C1CCN(c2ccc(N3C[C@@H](CNC(=O)c4ccc(Cl)c(N)c4)OC3=O)cc2)CC1
[1]
  IC50: > 300 µM
[2]
  Ki: > 100 µM
[3]
  Ki: > 100 µM
[4]
  Ki: 82.3 µM

## Nc1cc(C(=O)NC[C@H]2CN(c3ccc(N4CCC(C(=O)O)CC4)cc3)C(=O)O2)ccc1Cl
[1]
  IC50: 25.8 µM
[2]
  Ki: > 100 µM
[3]
  Ki: > 100 µM
[4]
  Ki: 37 µM

## Nc1cc(C(=O)NC[C@@H]2CN(c3ccc(N4CCC(C(=O)O)CC4)cc3)C(=O)O2)ccc1Cl
[1]
  IC50: 12.8 µM
[2]
  Ki: > 100 µM
[3]
  Ki: > 100 µM
[4]
  Ki: 57.7 µM

## O=C(NC[C@H]1CN(c2ccc(N3CCC(C(=O)O)CC3)cc2)C(=O)O1)c1ccc(Cl)c(-c2noc(=O)[nH]2)c1
[1]
  IC50: 15.3 µM
[2]
  Ki: > 100 µM
[3]
  Ki: > 100 µM
[4]
  Ki: 89.7 µM

Reference: ChEMBL document CHEMBL2390916, “Low molecular weight dual inhibitors of factor Xa and fibrinogen binding to GPIIb/IIIa with highly overlapped pharmacophores” (Eur J Med Chem, 2013)
